Assay results taken from PubChem BioAssay.
Inconclusive results are not listed.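 How the source made its calls, unless noted: active means RAM network inhibition above 8.4% in each of two replicates, 3 SD over the compound average; inconclusive means above 8.4% inhibition in only one replicate; inactive means 8.4% inhibition or less in each replicate.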

How the values were obtained:
[1] = S. cerevisiae growth inhibition in permissive medium (OD615), pilot counter-assay for S. cerevisiae lifespan shortening project, permissive growth control (AID 705;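 active means growth inhibition above 25% in both replicates, a cutoff set 3 SD above the mean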); conditions: OD615, 24 h, at 10 µM, hits give high values
Outline: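 System: Engineered DeaD yeast | Buffer or medium: SC raffinose/galactose permissive medium | Incubation: Cells pre-grown 4 h, then 24 h compound exposure, 30 °C humidified | Measured by: Absorbance (optical density) at 615 nm | Read-out: Reduction in yeast growth (OD615)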

[2] = S. cerevisiae growth inhibition in restrictive medium, OD615, pilot screen, restrictive growth control, yeast lifespan reduction project (AID 706;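 active means growth inhibition above a set limit, 3 SD over mean compound inhibition, in both replicates, cut at about 43% in these data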;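 further: modified DeaD lifespan yeast strain shifted to restrictive glucose medium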); conditions: OD615, 48 h, at 10 µM, hits give high values
Outline: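 Material: modified S. cerevisiae; Medium: glucose-based CSMM-D restrictive medium; Compound dosing: one concentration, 10 µM final, 0.25% DMSO; Incubation: 48 h compound exposure at 30 °C; Measured by: OD615.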

[3] = doxorubicin toxicity protection in MRP-1 cells – H69AR cells, CellTiter-Glo, duplicate, MRP-1 activator project, pilot screen (AID 807;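 active means viability increase at or above a cutoff of the median across tested compounds plus 3 SD, cut at about 8.5% in these data, passing the limit was not always enough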;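 further: compound pretreatment 18-22 h then 72 h combined with doxorubicin; 0% = doxorubicin alone and 100% = vehicle without doxorubicin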); conditions: H69AR viability with doxorubicin, CellTiter-Glo luminescence; at 10 µM; hits give high values
[4] = viability of HCT116 without oncogenic beta-catenin – human colon tumor cells, pilot screen (AID 823;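 active means cell viability at or below a set limit in both duplicate runs, the limit being the all-compound median minus 4 SD, cut at about 23% in these data, passing the limit was not always enough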;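 further: 0% = wells killed by 20 µM Hyamine and 100% = untreated DMSO cell wells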); conditions: HCT116 beta-catenin knockout viability, CellTiter-Glo, 60 h; at 10 µM; hits give low values
[5] = viability of PTEN-null HCT116 cells – cell-based, HCT116 clonal line, CellTiter-Glo, pilot screen (AID 824;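 active means viability at or below 27.92% in each of two runs, the all-compound median minus 4 SD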;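 further: 0% = 20 µM Hyamine control and 100% = vehicle cell control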); conditions: HCT116 PTEN-deleted viability, 60 h, at 10 µM, hits give low values
[6] = RAM pathway blockade in budding yeast – dse1pr::URA3 reporter, 5-FOA selection, pilot screen (AID 869;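 active means inhibition over a set limit, the all-compound mean plus 3 SD, in both replicate runs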;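 further: 0% = DMSO wells with no growth and 100% = 10 µM 1-NA-PP1 with full growth; RAM network block rescues cells from 5-FOA so hits raise OD615 growth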); conditions: S. cerevisiae dse1pr::URA3 5-FOA growth, OD615, 2 d; at 10 µM; hits give high values; strain carries analog-sensitive mutant Cbk1 kinase
[7] = RAM signaling pathway blockade in yeast – S. cerevisiae, Pdr1DBD-CYC8 efflux-inhibited sensitized strain, primary screen (AID 1298);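 further: 0% = DMSO untreated cells without growth and 100% = 10 µM 1-NA-PP1 full growth; higher means more yeast growth rescued from 5-FOA killing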; conditions: S. cerevisiae cbk1-as DSE1-URA3 strain, 5-FOA growth OD615, 2 d; at 50 µM; hits give high values

Cc1cc(Nc2ccc(F)cc2Cl)n2nc(C)nc2n1
inactive: growth inhibition [1] -9.76% | growth inhibition [2] -13% | viability increase [3] -0.59% | viability [4] 109% | viability [5] 99.6% | inhibition [6] 1.51% | RAM network inhibition [7] 2.31%

COc1ccc(C2N3CC4(C)CN2CC(C)(C3)C4)cc1OC (configuration not stated)
inactive: growth inhibition [1] -3.73% | growth inhibition [2] -17.4% | viability increase [3] -0.73% | viability [4] 105% | viability [5] 101% | inhibition [6] 1.08% | RAM network inhibition [7] 0.83%

Cc1cc(C)nc(NS(=O)(=O)c2ccc(NC(=O)C3CC(=O)N(c4ccccc4)C3)cc2)n1 (configuration not stated)
inactive: growth inhibition [1] -4.82% | growth inhibition [2] 7.38% | viability increase [3] 1.33% | viability [4] 104% | viability [5] 100% | inhibition [6] 1.81% | RAM network inhibition [7] 3.68%

COc1ccc(C(=O)N(Cc2nc(-c3ccc(C)cc3)no2)C(C)C)cc1OC
inactive: growth inhibition [1] -12.1% | growth inhibition [2] -6.13% | viability increase [3] 1.37% | viability [4] 93.6% | viability [5] 79.3% | inhibition [6] 3.8% | RAM network inhibition [7] 5.36%

NS(=O)(=O)c1ccc(CCNC(=O)NC2(C(F)(F)F)Oc3ccccc3O2)cc1
inactive: growth inhibition [1] -2.1% | growth inhibition [2] -6.81% | viability increase [3] -6.42% | viability [4] 63.4% | viability [5] 80.3% | inhibition [6] 0.12% | RAM network inhibition [7] 3.68%

Clc1ccc(Sc2oc(/C=N/n3cnnc3)cc2Br)cc1
inactive: growth inhibition [1] -0.475% | growth inhibition [2] 22.4% | viability increase [3] -8.12% | viability [4] 27.6% | viability [5] 50.5% | inhibition [6] 0.36% | RAM network inhibition [7] 1.69%

Cc1cccc(-n2c(CNC(=O)c3ccccc3)nnc2SCC(=O)Nc2nccs2)c1
inactive: growth inhibition [1] 4.21% | growth inhibition [2] 15.6% | viability increase [3] -3.48% | viability [4] 112% | viability [5] 103% | inhibition [6] 1.17% | RAM network inhibition [7] 5.7%

COc1ccc(-c2noc(-c3cccc(OC)c3OC)n2)cc1OC
inactive: growth inhibition [1] -8.92% | growth inhibition [2] -10.4% | viability increase [3] -1.07% | viability [4] 102% | viability [5] 94.3% | inhibition [6] 2.87% | RAM network inhibition [7] 2.97%

CCOc1ccc(C2CC(c3ccc(F)cc3)Nc3nc(N)nn32)cc1 (configuration not stated)
inactive: growth inhibition [1] 4.3% | growth inhibition [2] 6.27% | viability increase [3] 2.97% | viability [4] 105% | viability [5] 101% | inhibition [6] 0.7% | RAM network inhibition [7] 0.88%

O=C(CCS(=O)(=O)c1cccs1)NC1CCCCCC1
inactive: growth inhibition [1] -2.95% | growth inhibition [2] -4.64% | viability increase [3] -0.19% | viability [4] 94.6% | viability [5] 92.7% | inhibition [6] 1.29% | RAM network inhibition [7] 5.23%

CCCC(c1c(C)n(C)n(-c2ccccc2)c1=O)c1c(C)n(C)n(-c2ccccc2)c1=O
inactive: growth inhibition [1] -9.58% | growth inhibition [2] -13.4% | viability increase [3] -1.18% | viability [4] 90.2% | viability [5] 103% | inhibition [6] 1.16% | RAM network inhibition [7] 4.48%

CC1CCCN(c2nc3c(c(=O)[nH]c(=O)n3C)n2Cc2ccccc2Cl)C1 (configuration not stated)
inactive: growth inhibition [1] -15.4% | growth inhibition [2] -35.9% | viability increase [3] -5.4% | viability [4] 84.9% | viability [5] 81% | inhibition [6] 0.485% | RAM network inhibition [7] 9.1%

CCOC(=O)c1ccc(S(=O)(=O)N2CCN(CCC#N)CC2)cc1
inactive: growth inhibition [1] -7.13% | growth inhibition [2] 0.63% | viability increase [3] 1.42% | viability [4] 102% | viability [5] 99.4% | inhibition [6] 0.195% | RAM network inhibition [7] 0.21%

O=C(COC(=O)C(O)c1ccccc1)c1ccc2c(c1)OCCO2 (configuration not stated)
inactive: growth inhibition [1] -4.38% | growth inhibition [2] -9.29% | viability increase [3] -0.39% | viability [4] 97.1% | viability [5] 106% | inhibition [6] 1.27% | RAM network inhibition [7] 4.89%

CCOC(=O)c1ccc(NC(=O)CN2C(=O)CSC2=O)cc1
inactive: growth inhibition [1] -1.29% | growth inhibition [2] -0.27% | viability increase [3] 1.63% | viability [4] 95.7% | viability [5] 103% | inhibition [6] 3.08% | RAM network inhibition [7] 4.03%

O=C(C1CCCN(S(=O)(=O)c2cccc3cccnc23)C1)N1CCN(c2ccccc2F)CC1 (configuration not stated)
inactive: growth inhibition [1] -5.55% | growth inhibition [2] 7.3% | viability increase [3] -0.18% | viability [4] 73.2% | viability [5] 76.5% | inhibition [6] -0.265% | RAM network inhibition [7] 2.98%

Cc1nnc(SCc2ccc(Cl)cc2Cl)[nH]c1=O
inactive: growth inhibition [1] -11.1% | growth inhibition [2] 1.19% | viability increase [3] 0.05% | viability [4] 104% | viability [5] 99.1% | inhibition [6] 0.42% | RAM network inhibition [7] 4.49%

Cc1c(C(=O)OCC2CCCO2)[nH]c2c1C(=O)CC(c1ccc(N(C)C)cc1)C2 (configuration not stated)
inactive: growth inhibition [1] -4.14% | growth inhibition [2] 3.2% | viability increase [3] -0.25% | viability [4] 67.7% | viability [5] 71.5% | inhibition [6] 1.09% | RAM network inhibition [7] 6.62%

O=C(NCCCN1CCN(c2ccccc2F)CC1)C1CCCN(S(=O)(=O)c2cnc[nH]2)C1 (configuration not stated)
inactive: growth inhibition [1] 4.25% | growth inhibition [2] 2.15% | viability increase [3] 1.39% | viability [4] 95.1% | viability [5] 102% | inhibition [6] -0.46% | RAM network inhibition [7] 0.21%

Cn1c(SCc2nc3ccccc3[nH]2)nnc1-c1cccnc1
inactive: growth inhibition [1] 3.69% | growth inhibition [2] 24.8% | viability increase [3] -2.45% | viability [4] 95.1% | viability [5] 99.1% | inhibition [6] 2.94% | RAM network inhibition [7] 5.38%

CC12CCC(C(=O)Nc3ccccc3N3CCOCC3)(CC1=O)C2(C)C (configuration not stated)
inactive: growth inhibition [1] -9.71% | growth inhibition [2] -14.9% | viability increase [3] -2.5% | viability [4] 90.3% | viability [5] 94.8% | inhibition [6] 0.715% | RAM network inhibition [7] 6.03%

Cc1cc(C)n2nc(Nc3ccccc3)cc2n1
inactive: growth inhibition [1] -3.93% | growth inhibition [2] -10.7% | viability increase [3] -4.34% | viability [4] 90.1% | viability [5] 89.7% | inhibition [6] 1.97% | RAM network inhibition [7] 4.89%

CN1CCN(Cc2ccc(-c3ccc(Cl)cc3)o2)CC1
inactive: growth inhibition [1] -15.8% | growth inhibition [2] -22.6% | viability increase [3] -2.14% | viability [4] 86.1% | viability [5] 102% | inhibition [6] 1.56% | RAM network inhibition [7] 2.49%

Cc1noc(C(=O)Nc2c(C)n(C)n(-c3ccccc3)c2=O)c1Cl
inactive: growth inhibition [1] -13.3% | growth inhibition [2] -16.6% | viability increase [3] -2.04% | viability [4] 95% | viability [5] 98.7% | inhibition [6] 1.79% | RAM network inhibition [7] 0.38%

COc1ccc(OC)c(-c2nnc(NC(=O)C(C)Sc3nncn3C)s2)c1 (configuration not stated)
inactive: growth inhibition [1] -1.32% | growth inhibition [2] 23.7% | viability increase [3] -4.48% | viability [4] 106% | viability [5] 95.5% | inhibition [6] 0.65% | RAM network inhibition [7] 0.37%

O=C(Cn1ncc2c(=O)oc3ccccc3c21)NCCN1CCN(c2ccccc2F)CC1
inactive: growth inhibition [1] 1.82% | growth inhibition [2] -16.2% | viability increase [3] -0.78% | viability [4] 92.8% | viability [5] 91.5% | inhibition [6] 0.705% | RAM network inhibition [7] 1.34%

COC(=O)c1[nH]c2cc(OC)ccc2c1NC(=O)c1ccc2c(c1)OCO2
inactive: growth inhibition [1] -9.79% | growth inhibition [2] -13.4% | viability increase [3] -3.43% | viability [4] 79.6% | viability [5] 81.2% | inhibition [6] 1.74% | RAM network inhibition [7] 1.04%

CC1CCCC(C)N1C(=O)Cn1c(=O)sc2ccccc21 (configuration not stated)
inactive: growth inhibition [1] -4.41% | growth inhibition [2] 8.62% | viability increase [3] -3.08% | viability [4] 97.8% | viability [5] 90.6% | inhibition [6] 0.87% | RAM network inhibition [7] 4.18%

CCCCCn1c(CNC(=O)CC)nc2ccccc21
inactive: growth inhibition [1] -6.04% | growth inhibition [2] -11.1% | viability increase [3] 0.02% | viability [4] 97.5% | viability [5] 96.5% | inhibition [6] 1.53% | RAM network inhibition [7] 4.9%

NC(=O)C1CCN(C(=O)C2CCN(S(=O)(=O)c3ccccc3)CC2)CC1
inactive: growth inhibition [1] -2.18% | growth inhibition [2] 12.3% | viability increase [3] -1.4% | viability [4] 102% | viability [5] 105% | inhibition [6] 1.06% | RAM network inhibition [7] 0.84%

c1ccc2c(c1)nc(N1CCOCC1)c1nnnn12
inactive: growth inhibition [1] -7.82% | growth inhibition [2] -4.7% | viability increase [3] -3.18% | viability [4] 109% | viability [5] 103% | inhibition [6] 1.38% | RAM network inhibition [7] 10.4%

COc1ccc(C2CC(=O)C=C(NCC3CCCO3)C2)cc1 (configuration not stated)
inactive: growth inhibition [1] -10.4% | growth inhibition [2] -1.65% | viability increase [3] -0.23% | viability [4] 96.2% | viability [5] 100% | inhibition [6] 1.43% | RAM network inhibition [7] 1.32%

CN(Cc1ccccc1)c1nnc(N)s1
inactive: growth inhibition [1] 0.13% | growth inhibition [2] -3.49% | viability increase [3] -2% | viability [4] 105% | viability [5] 102% | inhibition [6] 0.935% | RAM network inhibition [7] 2.5%

O=C(c1ccccc1)c1ccc(OC(=O)N2CCOCC2)cc1
inactive: growth inhibition [1] -7.92% | growth inhibition [2] 4.65% | viability increase [3] 1.36% | viability [4] 109% | viability [5] 90.7% | inhibition [6] 1.49% | RAM network inhibition [7] 8.53%

COc1ccc(CNc2oc(C)nc2C#N)cc1
inactive: growth inhibition [1] -0.095% | growth inhibition [2] 5.62% | viability increase [3] -1.84% | viability [4] 98.6% | viability [5] 93.1% | inhibition [6] 0.24% | RAM network inhibition [7] 6.09%

CCCCCCNC(=O)C(C(=O)OCC)C1CCCCC1 (configuration not stated)
inactive: growth inhibition [1] -4.1% | growth inhibition [2] -1.5% | viability increase [3] -1.52% | viability [4] 84% | viability [5] 82.2% | inhibition [6] 0.15% | RAM network inhibition [7] 3.88%
